# Bioassay records: PubChem BioAssay, several laboratories
# NCF1 inh = p47phox (human) inhibition; p47phox/p22phox peptide binding, fluorescence polarization, 2 h; inhibition, % at 24.7 µM; actives 0.53% (n = 220,000); AID 1274
# 14-3-3 Bad PPI = disrupts binding of bovine 14-3-3 zeta to phospho-Bad peptide; P63103; TR-FRET 14-3-3zeta/Dy647-pBad peptide displacement, 1 h; inhibition, % at 21.7 µM; actives 0.71% (n = 220,000); AID 781;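 active means inhibition above about 70%, limit read from the data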
# eIF4E 4G PPI = blocks eIF4E binding to eIF4G; AID 782; TR-FRET eIF4E-eIF4GI(517-606) binding, 2 h; inhibition, % at 21.7 µM; P63073+Q04637; actives 0.37% (n = 220,000)
# Target sequence (P63073 whole entry, looked up): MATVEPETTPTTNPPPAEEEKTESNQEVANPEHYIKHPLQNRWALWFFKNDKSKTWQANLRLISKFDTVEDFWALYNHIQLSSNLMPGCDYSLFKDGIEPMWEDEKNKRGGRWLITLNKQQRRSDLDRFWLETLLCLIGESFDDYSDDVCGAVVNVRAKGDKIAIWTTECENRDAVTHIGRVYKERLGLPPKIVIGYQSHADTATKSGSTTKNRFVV
# Target sequence (Q04637 whole entry, looked up): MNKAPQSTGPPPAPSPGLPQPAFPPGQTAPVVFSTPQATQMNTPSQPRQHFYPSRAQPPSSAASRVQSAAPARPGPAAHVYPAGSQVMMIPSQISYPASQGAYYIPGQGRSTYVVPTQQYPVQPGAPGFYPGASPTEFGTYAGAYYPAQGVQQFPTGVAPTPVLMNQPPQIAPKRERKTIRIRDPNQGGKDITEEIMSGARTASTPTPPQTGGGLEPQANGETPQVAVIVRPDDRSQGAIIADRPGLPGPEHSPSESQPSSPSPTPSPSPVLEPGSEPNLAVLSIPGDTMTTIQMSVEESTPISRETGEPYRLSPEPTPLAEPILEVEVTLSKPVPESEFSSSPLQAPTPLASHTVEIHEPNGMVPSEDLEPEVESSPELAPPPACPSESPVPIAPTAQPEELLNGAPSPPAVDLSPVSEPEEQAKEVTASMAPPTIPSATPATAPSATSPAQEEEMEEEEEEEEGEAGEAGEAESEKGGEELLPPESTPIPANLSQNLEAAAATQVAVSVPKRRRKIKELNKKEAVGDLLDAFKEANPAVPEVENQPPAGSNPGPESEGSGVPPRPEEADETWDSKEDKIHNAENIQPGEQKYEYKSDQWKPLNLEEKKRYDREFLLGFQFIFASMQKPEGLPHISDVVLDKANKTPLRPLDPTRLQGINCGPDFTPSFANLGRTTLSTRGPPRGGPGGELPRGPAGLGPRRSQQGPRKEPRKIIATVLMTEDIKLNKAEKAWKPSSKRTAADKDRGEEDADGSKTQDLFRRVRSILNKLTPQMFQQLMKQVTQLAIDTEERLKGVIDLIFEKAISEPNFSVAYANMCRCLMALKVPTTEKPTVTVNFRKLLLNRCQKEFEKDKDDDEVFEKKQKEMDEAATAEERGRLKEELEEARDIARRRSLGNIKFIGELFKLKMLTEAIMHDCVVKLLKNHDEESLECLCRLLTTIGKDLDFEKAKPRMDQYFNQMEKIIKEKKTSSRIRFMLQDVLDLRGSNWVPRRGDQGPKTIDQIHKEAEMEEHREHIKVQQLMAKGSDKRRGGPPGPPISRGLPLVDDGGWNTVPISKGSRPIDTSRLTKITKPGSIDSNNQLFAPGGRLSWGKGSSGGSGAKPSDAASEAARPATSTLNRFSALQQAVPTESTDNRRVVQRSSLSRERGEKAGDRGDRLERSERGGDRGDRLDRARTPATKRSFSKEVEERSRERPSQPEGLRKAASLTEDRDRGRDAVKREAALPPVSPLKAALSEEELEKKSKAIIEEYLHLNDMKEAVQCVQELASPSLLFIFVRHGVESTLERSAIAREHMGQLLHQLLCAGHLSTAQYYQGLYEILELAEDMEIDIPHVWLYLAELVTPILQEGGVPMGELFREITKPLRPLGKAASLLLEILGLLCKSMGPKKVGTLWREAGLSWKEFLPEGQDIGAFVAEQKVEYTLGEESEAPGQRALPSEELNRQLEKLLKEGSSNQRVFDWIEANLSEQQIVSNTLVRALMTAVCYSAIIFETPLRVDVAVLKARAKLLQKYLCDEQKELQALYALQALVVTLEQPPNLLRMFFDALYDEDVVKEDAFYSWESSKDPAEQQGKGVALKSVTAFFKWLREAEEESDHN
# p97 inhibitor = human p97 ATPase inhibition; recombinant p97 ATPase, Kinase-Glo ATP luminescence, 3 h; inhibition, % at 8 µM; actives 0.42% (n = 220,000); AID 1481; in the data active means inhibition above about 15%
# SUMO HTRF inh = blocks human SUMOylation mediated by UBC9. P63279. HTRF SUMOylation assay, SAE1/SAE2 + UBC9, in vitro. inhibition, % at 35 µM. actives 0.36% (n = 290,000). AID 2006; in the data active means inhibition above about 50%, passing the limit was not always enough
# Tb MetRS inh = blocks T. brucei methionyl-tRNA synthetase activity; inhibition, % at 11.9 µM; AID 624268; actives 0.4% (n = 360,000); purified T. brucei MetRS, ATP depletion, Kinase-Glo luminescence;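 active means inhibition above a per-plate cutoff of the control wells' mean inhibition plus 3 SD, cut at about 5.5% in these data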
#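 Assay system: T. brucei methionyl-tRNA synthetase, purified | Medium: HEPES buffer with MgCl2, KCl, DTT, spermine, BSA, pyrophosphatase | Compound: 11.9 µM single point | Incubation: 15 min enzyme-compound preincubation, 2 h reaction, 10 min detection, 25 °C | Measured by: Kinase-Glo luciferase luminescence reporting remaining unconsumed ATP | Measure: % inhibition normalized to control-well medians | Replication: Singlicate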
# A number is an active result; 0 = inactive; - = no result shown; [ ] = dose if it differs, or a comment. Rows were chosen to be rich in hits. Some 1.6% of all compounds tested hit in one or more screens of this group.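 How the source made its calls, unless noted: active means inhibition above about 30% (limit read from the data); inactive means the rest.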
SMILES,NCF1 inh,14-3-3 Bad PPI,eIF4E 4G PPI,p97 inhibitor,SUMO HTRF inh,Tb MetRS inh
Cc1[nH][nH]c(=O)c1C(c1c(C)[nH][nH]c1=O)c1cn(Cc2ccc(F)cc2)c2ccccc12,0,0,0,26,0,0
COc1ccc(CNC(=O)CCC(=O)N2CCN(S(=O)(=O)c3ccc(Cl)cc3)CC2)cc1,0,0,0,0,0,0
CC1OC(OC2C(OC3C(O[C@H]4CC[C@]5(C)C6C=C[C@]78OC[C@@]9(CC[C@@H](C)[C@H](C)C97)[C@H](O)C[C@@]8(C)[C@]6(C)CC[C@H]5C4(C)C)OC(C)C(O)C3O)OC(CO)C(O)C2O)C(O)C(O)C1O (some centres undefined),0,0,55.9,-,0,-
Cc1ccc(C(=O)Nc2ccccc2C(=O)NC(CC(=O)O)C(=O)O)cc1 (centres undefined),0,0,0,32,0,0
CCNc1cc2n(c(=O)n1)CCc1cc(OC)c(OC)cc1-2,0,0,0,0,0,0
O=c1[nH]c(=S)[nH]c2c1C(c1ccc(Br)cc1)c1c([nH]c(=S)[nH]c1=O)O2,-,-,-,-,80,0
O=C(Nc1ccc(S(=O)(=O)Nc2ncccn2)cc1)c1ccc2ncsc2c1,0,81,51,0,0,0
OCC1(CCc2ccccc2)CCN(C/C=C/c2ccccc2)CC1,-,-,-,-,0,0
Cc1ccccc1CSc1nncn1N,0,0,46,0,0,0
O=C1S/C(=C\c2ccc(O)c([N+](=O)[O-])c2)C(=O)N1c1ccccc1Cl,0,0,0,0,0,0
Oc1c(CN2CCOCC2)cc(CN2CCOCC2)c(O)c1CN1CCOCC1,-,-,-,-,-,0
Cc1cc(N2CCN(C(C(=O)NC3CCCC3)c3ccc(F)cc3)CC2)c2ccccc2n1 (centres undefined),-,-,-,-,-,0
Cc1c(Cl)cnc(NC(=O)COC(=O)c2ccc3ncsc3c2)c1Cl,0,70,0,0,0,0
COCCn1c(N)c(C#N)c2nc3ccccc3nc21,0,0,0,0,81,0
Cc1oc2cc(O)ccc2c(=O)c1Oc1ccc(F)cc1,-,-,-,-,0,0
COc1ccccc1NS(=O)(=O)c1cc(NC(=O)c2ccncc2)ccc1N1CCCC1,0,0,0,0,0,0
CCOC(=O)/C(C#N)=C/c1ccc(OC(=O)c2ccccn2)cc1,0,81[fluorescence artefact?],31,0,0,0
CCC(=O)Nc1cccc(-c2cn3ccccc3n2)c1,0,0,0,0,0,0
O=c1[nH][nH]c(=S)n1C1CCCCC1,0,0,44,0,0,-
CC1(C)CC(=O)c2sc(NS(C)(=O)=O)nc2C1,0,71,0,0,0,0
COc1ccc(CCn2c(O)cc3nn(-c4nc5ccccc5s4)c(=O)c-3c2C)cc1,0,0,0,0,63,0
CCc1nnc(NS(=O)(=O)c2ccc(NC(=S)NC(=O)/C=C/c3ccc(C(C)C)cc3)cc2)s1,0,0,64[fluorescence artefact?],0,0,0
CCN(CC)c1cc(C)c2cc(NC(=O)c3ccccc3F)ccc2n1,-,-,-,-,0,0
O=C(CCNc1cccc(F)c1)c1cc2ccccc2o1,0,0,0,0,0,0
COc1ccc(C(=O)Nc2cc(OC)c(NC(=O)c3ccco3)cc2OC)cc1,63,0,0,0,0,0
SMILES,NCF1 inh,14-3-3 Bad PPI,eIF4E 4G PPI,p97 inhibitor,SUMO HTRF inh,Tb MetRS inh
O=C(Cc1cccs1)Nc1ccc(S(=O)(=O)N2CCCC2)cc1,0,0,33,0,0,0
CCCC(=O)NC(c1ccc(Cl)cc1Cl)c1ccc2cccnc2c1O (centres undefined),-,-,-,-,91,0
Cc1ccc(NC(=O)c2cc(-n3cnnc3)ccc2Cl)c(C)c1,42,0,0,0,0,0
COc1ccc(CN2CCN(C(=O)CC(C)C)CC2)cc1Br,-,-,-,-,0,0
COc1cc(-c2cc(=O)c3ccc(O)cc3o2)cc(OC)c1OC,-,-,-,-,-,0
COC(=O)N/N=C/c1cc(N=Nc2ccccc2)ccc1O,0,0,0,0,0,0
CC(=O)OCc1c(C(F)(F)F)nn(C)c1SCc1ccc(Cl)cc1,0,141[fluorescence artefact?],0,0,0,0
CN(C)S(=O)(=O)Nc1ccccn1,0,0,55,0,0,0
CCc1nc2c(OCC3CCCCC3)cccn2c1N(C)C(=O)c1ccc(C)cc1,-,-,-,-,-,0
CCOC(=O)c1c(-c2ccccc2)oc2ccc(OC(C)=O)cc12,0,0,0,0,0,0
CCN1C[C@@H]2[C@@H]3C(=O)N(Cc4ccccc4)C(=O)[C@@H]3[C@](C)(C1=O)N2C(=O)c1ccc(Cl)c(Cl)c1,-,-,-,-,-,0
COc1cc(NCCCCCCCN)c2ncccc2c1,34,0,0,0,52,0
C1=C[C@H]2CCCN3CC[C@@H]([C@@H]2[C@]32CO2)[C@H]1CCOCc1ccccc1,-,-,-,-,-,0
O=C(N=C1c2ccccc2CN1c1ccc(F)c(F)c1)c1cccnc1,0,71,0,0,0,0
Cc1noc(C)c1COC(=O)Cc1ccc(Cl)cc1,0,0,0,0,0,0
CCOc1cc(N2CCOCC2)c(OCC)cc1NC(=O)c1ccc(S(=O)(=O)N2CC(C)OC(C)C2)cc1 (centres undefined),-,-,-,-,-,0
CC(C)=CCc1c(O)cc2oc3c(CC=C(C)C)c(O)c(O)c(CC=C(C)C)c3c(=O)c2c1O,0,0,0,-,50,0
Cc1ccc(S(=O)(=O)C[C@@H]2OC[C@H](C(C)C)N2S(=O)(=O)c2ccc(C)cc2)cc1,-,-,-,-,-,0
O=[N+]([O-])c1cc(Cl)cc(/C=N/NC(=S)Nc2ccc(S(=O)(=O)N3CCOCC3)cc2)c1O,0,0,0,0,95,0
CCCC(=O)Nc1cc(=O)n(C)c(=O)n1C,60,0,0,0,0,0
Cc1c(NS(=O)(=O)c2ccc(Br)s2)c(=O)n(-c2ccccc2)n1C,0,0,0,0,0,0
O=C(CNC(=S)N(CCCN1CCOCC1)Cc1cccs1)NC1CCCC1,34.6,0,0,0,0,0
Cc1c(C(=O)NCc2ccc3c(c2)OCO3)sc(=O)n1Cc1cccc(F)c1,-,-,-,-,-,0
c1coc(CN2CCN(C(c3cccs3)c3nnnn3C3CCCC3)CC2)c1 (centres undefined),0,77,0,0,0,0
O=C(O)CCSc1nnc(COc2cccc3cccnc23)n1-c1ccccc1,0,0,0,0,0,0
SMILES,NCF1 inh,14-3-3 Bad PPI,eIF4E 4G PPI,p97 inhibitor,SUMO HTRF inh,Tb MetRS inh
O=C(c1cc(=O)[nH]c2ccccc12)N1CC=C(c2ccccc2)CC1,-,-,-,-,-,0
CCCCc1ccc(-c2nc(-c3ccncc3)no2)cc1,62,0,0,0,0,0
CC(C)c1ccc(CN2CCC(C(=O)NCc3cccnc3)CC2)cc1,0,74.0,74.9,0,0,0
Cc1cc([N+](=O)[O-])nn1CC(=O)NCc1nc2ccccc2[nH]1,41,0,0,0,0,0
CCc1cc2c(=O)c(-c3nc(C)cs3)coc2cc1OC(C)C(=O)NCCO (centres undefined),0,0,0,0,0,0
c1ccc(CN(Cc2cccs2)C(c2cccs2)c2nnnn2C2CCCC2)cc1 (centres undefined),0,87,0,0,0,0
CCSc1sccc1C1C(C#N)=C(N)N(c2cccnc2)C2=C1C(=O)CCC2 (centres undefined),0,90,0,0,0,0
CCOc1cc(/C=N/NC(=O)c2ccc(-c3csc(Nc4ccc(C)cc4)n3)cc2)ccc1OCC(=O)O,0,75,31,0,0,0
CCCCCOCC1CC(C/C(C)=N/Nc2nc(-c3ccccc3)cs2)C(=O)O1 (centres undefined),0,81,0,0,0,0
S=C(Nc1ccc2nc(-c3ccccn3)c(-c3ccccn3)nc2c1)N1CCCCC1,0,0,0,0,69,0
